# Test results reported in ChEMBL document CHEMBL1146113, “Synthesis and SAR of heteroaryl-phenyl-substituted pyrazole derivatives as highly selective and potent canine COX-2 inhibitors” (Bioorg Med Chem Lett, 2006).
# Tests used:
# Canis lupus familiaris = species on record: Canis lupus familiaris; test: Selectivity for COX2 over COX1
# [1] = biological target: T1, Prostaglandin G/H synthase 1 (Canis lupus familiaris, UniProt Q8HZR1); test: Inhibition of COX1 in canine whole blood
# T1 sequence (Q8HZR1 whole entry): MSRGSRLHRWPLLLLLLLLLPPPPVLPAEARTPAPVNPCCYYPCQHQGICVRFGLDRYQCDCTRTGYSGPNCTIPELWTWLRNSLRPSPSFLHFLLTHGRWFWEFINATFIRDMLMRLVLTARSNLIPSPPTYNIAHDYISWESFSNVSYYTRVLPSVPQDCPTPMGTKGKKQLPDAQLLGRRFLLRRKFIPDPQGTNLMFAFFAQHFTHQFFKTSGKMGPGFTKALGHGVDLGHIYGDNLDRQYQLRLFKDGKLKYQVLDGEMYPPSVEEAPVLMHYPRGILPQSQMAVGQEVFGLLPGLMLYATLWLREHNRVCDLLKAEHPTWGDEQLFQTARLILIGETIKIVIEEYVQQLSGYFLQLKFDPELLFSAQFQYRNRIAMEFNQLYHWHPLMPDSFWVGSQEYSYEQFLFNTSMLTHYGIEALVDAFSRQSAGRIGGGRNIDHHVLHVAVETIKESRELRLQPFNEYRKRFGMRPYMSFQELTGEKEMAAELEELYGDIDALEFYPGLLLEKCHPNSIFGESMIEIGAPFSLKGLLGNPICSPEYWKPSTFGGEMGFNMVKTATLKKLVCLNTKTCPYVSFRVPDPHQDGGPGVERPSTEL
# In short: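 Canine whole blood incubated with drug for 1 h at 37 °C, with drug-free samples as maximum TXB2 controls. EDTA (0.3% final) then added and serum collected and frozen. COX-1 activity read as TXB2 production by EIA, with samples diluted 1/10,000.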
# Cyclooxygenase-2 = biological target: T2, Cyclooxygenase-2 (Canis lupus familiaris, UniProt Q8SPQ9); test: Inhibition of COX2 in canine whole blood; assay type: tissue-based
# T2 sequence (Q8SPQ9 whole entry): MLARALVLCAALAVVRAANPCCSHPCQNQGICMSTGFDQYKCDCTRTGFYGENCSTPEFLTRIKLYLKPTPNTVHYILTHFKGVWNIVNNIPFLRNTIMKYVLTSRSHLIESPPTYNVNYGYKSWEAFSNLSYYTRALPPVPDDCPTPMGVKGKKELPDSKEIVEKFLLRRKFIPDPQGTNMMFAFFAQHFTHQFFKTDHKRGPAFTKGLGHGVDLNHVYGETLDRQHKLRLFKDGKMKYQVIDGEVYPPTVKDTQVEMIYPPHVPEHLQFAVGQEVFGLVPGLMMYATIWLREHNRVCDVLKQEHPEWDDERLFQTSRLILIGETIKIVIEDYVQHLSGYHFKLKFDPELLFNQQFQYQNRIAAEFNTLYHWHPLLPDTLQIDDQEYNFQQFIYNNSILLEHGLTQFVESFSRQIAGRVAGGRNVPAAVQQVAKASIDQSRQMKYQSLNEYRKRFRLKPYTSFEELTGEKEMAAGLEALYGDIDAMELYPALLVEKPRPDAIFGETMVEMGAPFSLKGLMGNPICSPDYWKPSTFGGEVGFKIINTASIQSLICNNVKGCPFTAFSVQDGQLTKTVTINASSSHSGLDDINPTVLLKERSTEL
# In short: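 Heparinized canine whole blood incubated overnight at 37 °C with drug plus LPS to stimulate PGE2. LPS-only controls gave maximum PGE2 and vehicle-only controls gave background. EDTA (0.3% final) then added and plasma collected and frozen. PGE2 measured by EIA, with samples diluted 1/1000.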
# [2] = Oral bioavailability in dog; assay type: ADME, organism-based, Canis lupus familiaris; details: in vivo
# [3] = Half life in dog; assay type: ADME, organism-based, Canis lupus familiaris; details: in vivo
Ratio IC50 (Canis lupus familiaris),IC50 [1] [µM],IC50 (Cyclooxygenase-2) [µM],bioavailability [2] [%],half-life [3] [h],Structure (SMILES)
> 313,> 50,0.16,,,CS(=O)(=O)c1ccc(-n2nc(C(F)(F)F)cc2-c2ccc(-c3cscn3)cc2)nc1
172,15.5,0.09,,,Cc1cc(-c2cc(C(F)(F)F)nn2-c2ccc(S(C)(=O)=O)cn2)ccc1-c1cscn1
15,2.7,0.18,,,CS(=O)(=O)c1ccc(-n2nc(C(F)(F)F)cc2-c2ccc(-c3cncs3)cc2)nc1
83,5,0.06,,,CS(=O)(=O)c1ccc(-n2nc(C(F)F)cc2-c2ccc(-c3ccco3)c(F)c2)nc1
212,23.4,0.11,,,CS(=O)(=O)c1ccc(-n2nc(C(F)(F)F)cc2-c2ccc(-c3nccs3)c(C#N)c2)nc1
238,50,0.21,,,CS(=O)(=O)c1ccc(-n2nc(C(F)(F)F)cc2-c2ccc(-c3nccs3)cc2)nc1
> 320,16,< 0.05,,,CS(=O)(=O)c1ccc(-n2nc(C(F)(F)F)cc2-c2ccc(-c3cscn3)c(Cl)c2)nc1
558,27.9,0.05,,,CS(=O)(=O)c1ccc(-n2nc(C(F)(F)F)cc2-c2ccc(-c3ccco3)c(F)c2)nc1
> 4170,> 50,0.012,34,16.4,CS(=O)(=O)c1ccc(-n2nc(C(F)(F)F)cc2-c2ccc(-c3ccco3)c(Cl)c2)nc1
92,12,0.13,,,CS(=O)(=O)c1ccc(-n2nc(C(F)F)cc2-c2ccc(-c3ccco3)cc2)nc1
200,3.8,0.019,,,Cc1cc(-c2cc(C(F)F)nn2-c2ccc(S(C)(=O)=O)cn2)ccc1-c1cscn1
154,2,0.013,,,CS(=O)(=O)c1ccc(-n2nc(C(F)(F)F)cc2-c2ccc(-c3ccco3)c(C#N)c2)nc1
487,12.7,0.03,,,Cc1cc(-c2cc(C(F)(F)F)nn2-c2ccc(S(C)(=O)=O)cn2)ccc1-c1cocn1
4.9,2,0.41,,,CS(=O)(=O)c1ccc(-n2nc(C(F)(F)F)cc2-c2ccc(-c3ccco3)c(C(N)=O)c2)nc1
78,22.7,0.29,,,CS(=O)(=O)c1ccc(-n2nc(C(F)(F)F)cc2-c2ccc(-c3cscn3)cc2F)nc1
,,> 0.5,,,CS(=O)(=O)c1ccc(-n2nc(C(F)(F)F)cc2-c2cccc(-c3cscn3)c2)nc1
,,> 0.5,,,Cc1scnc1-c1ccc(-c2cc(C(F)(F)F)nn2-c2ccc(S(C)(=O)=O)cn2)cc1
,,> 0.5,,,COC(=O)c1cc(-c2cc(C(F)(F)F)nn2-c2ccc(S(C)(=O)=O)cn2)ccc1-c1ccco1
550,5.5,0.01,,,CS(=O)(=O)c1ccc(-n2nc(C(F)F)cc2-c2ccc(-c3ccco3)c(Cl)c2)nc1
759,18.2,0.02,,,CS(=O)(=O)c1ccc(-n2nc(C(F)(F)F)cc2-c2ccc(-c3ccco3)cc2)nc1
171,11.1,0.065,,,Cc1cc(-c2cc(C(F)(F)F)nn2-c2ccc(S(C)(=O)=O)cn2)ccc1-c1ncco1
340,3.4,0.01,,,Cc1cc(-c2cc(C(F)(F)F)nn2-c2ccc(S(C)(=O)=O)cn2)ccc1-c1ccco1
